Measured values taken from ChEMBL document CHEMBL2390847, “Synthesis and biological evaluation of novel phosphatidylinositol 3-kinase inhibitors: Solubilized 4-substituted benzimidazole analogs of 2-(difluoromethyl)-1-[4,6-di(4-morpholinyl)-1,3,5-triazin-2-yl]-1H-benzimidazole (ZSTK474)” (Eur J Med Chem, 2013).

Assays:
[1] = Aqueous solubility of the compound in water by HPLC analysis; format: physicochemical
Outline: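 Solid mixed with water to make 2 mM, sonicated 15 min, centrifuged; supernatant diluted 2-fold, recentrifuged, analysed by C18 HPLC (acetonitrile/45 mM ammonium formate pH 3.5 gradient); peak area compared with DMSO standard.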

[2] = Cytotoxicity against human NZOV9 cells expressing PI3K p110alpha Y1021C mutant assessed as growth inhibition after 5 days by [3H]-thymidine incorporation assay; format: functional, cell-based
Outline: (§1)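 NZB5 (medulloblastoma, wild-type p110α) and NZOV9 (ovarian endometrioid adenocarcinoma, Y1021C p110α) cells cultured with drug for 5 days; proliferation by [³H]-thymidine incorporation at end; IC50 as 50% inhibition versus controls, averaged over at least two determinations.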

[3] = Cytotoxicity against human NZB5 cells expressing wild type PI3K p110alpha assessed as growth inhibition after 5 days by [3H]-thymidine incorporation assay; format: functional, cell-based; outline: as §1
[4] = molecular target: PI3-kinase p110-delta/p85-alpha (Homo sapiens, UniProt O00329); test: Inhibition of recombinant PI3K p110delta/p85alpha (unknown origin) using phosphotidylinositol as susbstrate after 1 hr by thin layer paper chromatographic analysis in presence of [gamma-33P]ATP; format: protein-complex assay
Sequence of PI3-kinase p110-delta/p85-alpha (P27986 whole entry): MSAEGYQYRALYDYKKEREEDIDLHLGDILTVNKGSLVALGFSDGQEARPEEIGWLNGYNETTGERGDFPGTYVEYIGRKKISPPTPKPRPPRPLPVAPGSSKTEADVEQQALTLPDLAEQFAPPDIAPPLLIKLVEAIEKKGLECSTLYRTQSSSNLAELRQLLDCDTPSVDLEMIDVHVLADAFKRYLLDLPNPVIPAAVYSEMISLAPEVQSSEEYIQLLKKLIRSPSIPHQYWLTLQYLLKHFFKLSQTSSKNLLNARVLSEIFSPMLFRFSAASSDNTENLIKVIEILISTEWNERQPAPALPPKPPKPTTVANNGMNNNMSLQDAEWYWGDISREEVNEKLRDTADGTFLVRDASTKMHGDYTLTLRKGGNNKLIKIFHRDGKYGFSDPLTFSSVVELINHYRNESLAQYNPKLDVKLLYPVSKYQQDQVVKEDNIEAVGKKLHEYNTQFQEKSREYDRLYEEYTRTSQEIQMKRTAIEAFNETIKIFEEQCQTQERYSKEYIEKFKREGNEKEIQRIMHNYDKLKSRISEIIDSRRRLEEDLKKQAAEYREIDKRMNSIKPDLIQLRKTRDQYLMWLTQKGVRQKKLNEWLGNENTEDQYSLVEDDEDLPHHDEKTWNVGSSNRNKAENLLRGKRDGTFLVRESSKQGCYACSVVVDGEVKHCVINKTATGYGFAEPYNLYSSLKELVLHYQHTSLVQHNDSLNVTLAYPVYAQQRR
Sequence of PI3-kinase p110-delta/p85-alpha (O00329 whole entry): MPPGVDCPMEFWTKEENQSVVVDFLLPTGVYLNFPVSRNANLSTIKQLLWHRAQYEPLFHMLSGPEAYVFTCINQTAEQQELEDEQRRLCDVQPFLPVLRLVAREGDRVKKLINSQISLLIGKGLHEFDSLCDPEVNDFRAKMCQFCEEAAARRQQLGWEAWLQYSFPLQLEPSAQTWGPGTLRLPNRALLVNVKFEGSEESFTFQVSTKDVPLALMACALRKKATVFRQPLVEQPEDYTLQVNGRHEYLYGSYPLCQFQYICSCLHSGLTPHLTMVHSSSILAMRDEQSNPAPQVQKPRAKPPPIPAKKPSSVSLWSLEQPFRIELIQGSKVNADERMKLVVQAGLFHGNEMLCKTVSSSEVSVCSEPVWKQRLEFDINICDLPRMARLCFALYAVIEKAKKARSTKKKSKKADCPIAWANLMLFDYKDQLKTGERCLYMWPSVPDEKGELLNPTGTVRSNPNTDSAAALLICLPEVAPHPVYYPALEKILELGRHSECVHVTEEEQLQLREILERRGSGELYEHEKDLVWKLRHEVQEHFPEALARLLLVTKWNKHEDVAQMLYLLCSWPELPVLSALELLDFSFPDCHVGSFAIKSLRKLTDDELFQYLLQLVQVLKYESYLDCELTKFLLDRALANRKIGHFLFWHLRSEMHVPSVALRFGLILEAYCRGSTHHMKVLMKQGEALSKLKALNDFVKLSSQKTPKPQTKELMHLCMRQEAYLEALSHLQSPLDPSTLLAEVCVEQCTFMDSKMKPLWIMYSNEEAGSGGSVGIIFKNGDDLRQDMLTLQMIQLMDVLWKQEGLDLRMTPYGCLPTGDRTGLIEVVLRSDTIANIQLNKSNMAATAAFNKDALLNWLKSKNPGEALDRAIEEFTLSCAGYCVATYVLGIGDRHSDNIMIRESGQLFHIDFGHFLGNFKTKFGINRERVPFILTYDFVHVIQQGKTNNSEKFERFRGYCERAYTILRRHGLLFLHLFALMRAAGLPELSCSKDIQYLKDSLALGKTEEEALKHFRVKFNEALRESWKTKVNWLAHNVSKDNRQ

[5] = molecular target: PI3K p110 beta/p85 alpha (Homo sapiens, UniProt P42338); test: Inhibition of recombinant PI3K p110beta/p85alpha (unknown origin) using phosphotidylinositol as susbstrate after 1 hr by thin layer paper chromatographic analysis in presence of [gamma-33P]ATP; format: protein-complex assay
Sequence of PI3K p110 beta/p85 alpha (P27986 whole entry): as the sequence (P27986 whole entry) above
Sequence of PI3K p110 beta/p85 alpha (P42338 whole entry): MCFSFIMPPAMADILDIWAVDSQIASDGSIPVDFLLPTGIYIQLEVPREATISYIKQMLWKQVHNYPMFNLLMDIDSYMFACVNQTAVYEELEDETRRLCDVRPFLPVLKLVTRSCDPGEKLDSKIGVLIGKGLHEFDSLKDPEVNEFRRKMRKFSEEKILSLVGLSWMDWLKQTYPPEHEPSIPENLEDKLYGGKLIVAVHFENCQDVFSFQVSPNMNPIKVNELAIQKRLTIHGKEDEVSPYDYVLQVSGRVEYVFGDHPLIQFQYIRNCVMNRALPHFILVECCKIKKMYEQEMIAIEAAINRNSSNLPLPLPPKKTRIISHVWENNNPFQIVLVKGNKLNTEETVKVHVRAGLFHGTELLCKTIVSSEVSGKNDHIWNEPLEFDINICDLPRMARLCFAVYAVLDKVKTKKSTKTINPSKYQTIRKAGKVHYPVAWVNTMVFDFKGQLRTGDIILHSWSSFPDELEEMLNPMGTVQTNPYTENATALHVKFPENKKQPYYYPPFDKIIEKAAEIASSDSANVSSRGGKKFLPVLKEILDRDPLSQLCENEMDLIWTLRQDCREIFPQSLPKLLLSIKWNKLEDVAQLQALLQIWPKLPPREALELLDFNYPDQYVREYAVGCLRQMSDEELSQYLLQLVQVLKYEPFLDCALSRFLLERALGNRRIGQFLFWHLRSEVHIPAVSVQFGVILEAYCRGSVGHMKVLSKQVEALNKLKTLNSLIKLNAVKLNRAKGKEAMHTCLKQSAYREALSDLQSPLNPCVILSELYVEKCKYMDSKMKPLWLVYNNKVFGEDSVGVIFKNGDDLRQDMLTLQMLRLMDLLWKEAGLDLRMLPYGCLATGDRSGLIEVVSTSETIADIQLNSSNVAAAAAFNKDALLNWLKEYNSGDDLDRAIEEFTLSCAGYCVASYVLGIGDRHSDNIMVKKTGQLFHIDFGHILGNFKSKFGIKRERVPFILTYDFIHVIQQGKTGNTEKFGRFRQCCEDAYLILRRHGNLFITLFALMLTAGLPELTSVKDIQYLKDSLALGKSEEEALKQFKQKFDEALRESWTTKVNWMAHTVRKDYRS

[6] = molecular target: PI3-kinase p110-alpha/p85-alpha (Homo sapiens, UniProt P42336); test: Inhibition of recombinant PI3K p110alpha/p85alpha (unknown origin) using phosphotidylinositol as susbstrate after 1 hr by thin layer paper chromatographic analysis in presence of [gamma-33P]ATP; format: protein-complex assay
Sequence of PI3-kinase p110-alpha/p85-alpha (P27986 whole entry): as the sequence (P27986 whole entry) above
Sequence of PI3-kinase p110-alpha/p85-alpha (P42336 whole entry): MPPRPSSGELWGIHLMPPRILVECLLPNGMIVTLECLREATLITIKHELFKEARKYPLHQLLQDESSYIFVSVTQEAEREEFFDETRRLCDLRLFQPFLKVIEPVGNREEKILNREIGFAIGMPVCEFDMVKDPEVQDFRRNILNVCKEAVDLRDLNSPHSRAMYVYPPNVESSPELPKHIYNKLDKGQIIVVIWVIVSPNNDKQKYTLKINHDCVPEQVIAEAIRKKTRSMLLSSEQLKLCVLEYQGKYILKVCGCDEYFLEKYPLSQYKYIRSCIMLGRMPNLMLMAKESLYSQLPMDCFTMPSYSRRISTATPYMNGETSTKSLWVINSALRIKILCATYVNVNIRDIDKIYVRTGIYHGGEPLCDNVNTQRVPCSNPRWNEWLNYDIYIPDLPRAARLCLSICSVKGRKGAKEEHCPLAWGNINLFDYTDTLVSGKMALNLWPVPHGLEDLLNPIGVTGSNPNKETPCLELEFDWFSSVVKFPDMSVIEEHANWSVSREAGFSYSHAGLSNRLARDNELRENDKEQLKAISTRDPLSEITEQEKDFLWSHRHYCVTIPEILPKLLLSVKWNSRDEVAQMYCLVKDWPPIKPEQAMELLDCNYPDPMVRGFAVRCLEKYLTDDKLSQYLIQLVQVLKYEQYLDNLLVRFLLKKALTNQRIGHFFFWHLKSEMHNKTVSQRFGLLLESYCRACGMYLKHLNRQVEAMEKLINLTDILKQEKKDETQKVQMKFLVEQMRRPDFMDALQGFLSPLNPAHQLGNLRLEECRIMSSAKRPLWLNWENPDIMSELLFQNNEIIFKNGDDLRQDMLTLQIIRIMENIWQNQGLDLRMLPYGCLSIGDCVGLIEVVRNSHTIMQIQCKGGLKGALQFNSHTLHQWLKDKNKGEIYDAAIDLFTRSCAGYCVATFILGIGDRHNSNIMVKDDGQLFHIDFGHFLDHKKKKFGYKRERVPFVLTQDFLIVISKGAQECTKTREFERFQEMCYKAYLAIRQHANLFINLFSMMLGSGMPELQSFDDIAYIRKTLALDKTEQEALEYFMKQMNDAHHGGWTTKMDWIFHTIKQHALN

[7] = test system: Mus musculus; test: Toxicity in rag1-deficient mouse xenografted with human U87MG cells assessed as body weight loss at 60 mg/kg, ip qd after 14 days relative to control; format: organism-based, U-87MG ATCC; parameters: dose 60 mg/kg, route intraperitoneal; details: in vivo, 336 h
[8] = Half life in C57 mouse at 10 mg/kg, ip; format: ADME, organism-based; parameters: dose 10 mg/kg, route intraperitoneal; details: in vivo
Outline: (§2)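 Male specific pathogen-free age-matched C57 mice; single 10 mg/kg i.p. dose in 10% EtOH; animals culled at multiple time points; blood by cardiac puncture into EDTA, plasma separated by centrifugation, protein precipitated in MeOH.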

[9] = molecular target: T1, Phosphatidylinositol 4,5-bisphosphate 3-kinase catalytic subunit alpha isoform (Homo sapiens, UniProt P42336, H1047R); test: Inhibition of PI3K p110alpha H1047R mutant in human HCT116 cells assessed as inhibition of AKT/PKB phosphorylation at Thr308 incubated for 15 mins prior to insulin stimulation measured after 5 mins by immunoblot analysis; format: cell-based, HCT-116
T1 sequence (P42336 whole entry H1047R, canonical isoform): as the sequence (P42336 whole entry) above, with H1047R counted along it

[10] = molecular target: T1, Phosphatidylinositol 4,5-bisphosphate 3-kinase catalytic subunit alpha isoform; test: Inhibition of PI3K p110alpha H1047R mutant in human HCT116 cells assessed as inhibition of AKT/PKB phosphorylation at Ser473 incubated for 15 mins prior to insulin stimulation measured after 5 mins by immunoblot analysis; format: cell-based, HCT-116
[11] = Cmax in C57 mouse at 10 mg/kg, ip; format: ADME, organism-based; parameters: dose 10 mg/kg, route intraperitoneal; details: in vivo; outline: as §2
[12] = Tmax in C57 mouse at 10 mg/kg, ip; format: ADME, organism-based; parameters: dose 10 mg/kg, route intraperitoneal; details: in vivo; outline: as §2
[13] = AUC (infinity) in C57 mouse at 10 mg/kg, ip; format: ADME, organism-based; parameters: dose 10 mg/kg, route intraperitoneal, time infinity; details: plasma; outline: as §2
[14] = test system: Mus musculus; test: Toxicity in rag1-deficient mouse xenografted with human U87MG cells assessed as mortality without preceding sings of toxicity at 60 mg/kg, ip qd after 14 days relative to control; format: organism-based, U-87MG ATCC; parameters: dose 60 mg/kg, route intraperitoneal; details: in vivo, 336 h
[15] = Antitumor activity against human U87MG cells xenografted in rag1-deficient mouse assessed as tumor growth inhibition at 60 mg/kg, ip qd measured after 7 days relative to control; details: U-87 MG, 168 h, read-out: TGI
[16] = test system: Mus musculus; test: Toxicity in rag1-deficient mouse xenografted with human U87MG cells assessed as body weight loss at 15 mg/kg, ip qd after 14 days relative to control; format: organism-based, U-87MG ATCC; parameters: dose 15 mg/kg, route intraperitoneal; details: in vivo, 336 h
[17] = Antitumor activity against human U87MG cells xenografted in rag1-deficient mouse assessed as tumor growth inhibition at 15 mg/kg, ip qd measured after 7 days relative to control; details: U-87 MG, 168 h, read-out: TGI
[18] = test system: Mus musculus; test: Toxicity in rag1-deficient mouse xenografted with human U87MG cells assessed as body weight loss at 40 mg/kg, ip qd after 14 days relative to control; format: organism-based, U-87MG ATCC; parameters: dose 40 mg/kg, route intraperitoneal; details: in vivo, 336 h
[19] = test system: Mus musculus; test: Toxicity in rag1-deficient mouse xenografted with human U87MG cells assessed as mortality at 40 mg/kg, ip qd after 14 days relative to control; format: organism-based, U-87MG ATCC; parameters: dose 40 mg/kg, route intraperitoneal; details: in vivo, 336 h
Outline: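 Female specific-pathogen-free Rag1−/− mice given 5 × 10⁶ U87MG cells s.c. in PBS on the right flank. Dosing started 3–4 weeks later, once tumors averaged about 8 mm. Drug was given i.p. daily for 14 days at 10 mL/kg as free base, in 10% DMSO, 15% Cremophor EL, 15% EtOH and 60% saline. Bodyweight and tumor volume were recorded every 2–3 days.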

[20] = Antitumor activity against human U87MG cells xenografted in rag1-deficient mouse assessed as tumor growth inhibition at 40 mg/kg, ip qd measured after 7 days relative to control; details: U-87 MG, 168 h, read-out: TGI

SMILES	IC50 [4]	IC50 [5]	IC50 [6]	IC50 [2]	IC50 [3]	other results
CN(C)CCCOc1cccc2c1nc(C(F)F)n2-c1nc(N2CCOCC2)nc(N2CCOCC2)n1.Cl	–	–	–	–	–	solubility [1]: 25 mg/mL
CN(C)CCCOc1cccc2c1nc(C(F)F)n2-c1nc(N2CCOCC2)nc(N2CCOCC2)n1	4.5 nM	7.3 nM	11 nM	40 nM	170 nM	Activity [7]: 5%; half-life [8]: 93.6 min; IC50 [9]: 74 nM; IC50 [10]: 36 nM; Cmax [11]: 1940 nM; Tmax [12]: 15 min; AUC(0-inf) [13]: 2.59 µM·h; Activity [14]: Toxic; inhibition in vivo at 60 mg/kg [15]: 56.3%
FC(F)c1nc2c(OCCCN3CCOCC3)cccc2n1-c1nc(N2CCOCC2)nc(N2CCOCC2)n1	18 nM	76 nM	29 nM	30 nM	60 nM	–
CN(C)CC(O)COc1cccc2c1nc(C(F)F)n2-c1nc(N2CCOCC2)nc(N2CCOCC2)n1 (stereo not given)	13 nM	30 nM	33 nM	110 nM	330 nM	–
OCC(O)COc1cccc2c1nc(C(F)F)n2-c1nc(N2CCOCC2)nc(N2CCOCC2)n1 (stereo not given)	4.7 nM	24 nM	12 nM	25 nM	26 nM	–
O=C(O)COc1cccc2c1nc(C(F)F)n2-c1nc(N2CCOCC2)nc(N2CCOCC2)n1	39 nM	274 nM	52 nM	3400 nM	8500 nM	–
OCCCOc1cccc2c1nc(C(F)F)n2-c1nc(N2CCOCC2)nc(N2CCOCC2)n1	22 nM	170 nM	10 nM	18 nM	71 nM	–
Cn1c(=O)n(-c2ccc(C(C)(C)C#N)cc2)c2c3cc(-c4cnc5ccccc5c4)ccc3ncc21 [DACTOLISIB]	–	–	–	–	–	Activity [16]: 5%; inhibition in vivo at 15 mg/kg [17]: 60.3%
FC(F)c1nc2ccccc2n1-c1nc(N2CCOCC2)nc(N2CCOCC2)n1 [ZSTK-474]	–	–	–	–	–	Activity [18]: 19%; Activity [19]: Toxic; inhibition in vivo at 40 mg/kg [20]: 67.6%

Further lines, with some results ahead:

IC50 [4]	IC50 [5]	IC50 [6]	SMILES	IC50 [2]	IC50 [3]	other results
53 nM	150 nM	130 nM	FC(F)c1nc2c(OCCN3CCOCC3)cccc2n1-c1nc(N2CCOCC2)nc(N2CCOCC2)n1	71 nM	105 nM	–
28 nM	75 nM	28 nM	NCCCOc1cccc2c1nc(C(F)F)n2-c1nc(N2CCOCC2)nc(N2CCOCC2)n1	9 nM	32 nM	–
5.5 nM	53 nM	41 nM	OC(COc1cccc2c1nc(C(F)F)n2-c1nc(N2CCOCC2)nc(N2CCOCC2)n1)CN1CCOCC1 (stereo not given)	25 nM	54 nM	–
15 nM	73 nM	174 nM	CN(C)CCNc1cccc2c1nc(C(F)F)n2-c1nc(N2CCOCC2)nc(N2CCOCC2)n1	110 nM	200 nM	–
52 nM	740 nM	119 nM	NCC(=O)Nc1cccc2c1nc(C(F)F)n2-c1nc(N2CCOCC2)nc(N2CCOCC2)n1	60 nM	140 nM	–
99 nM	1040 nM	379 nM	CN(C)CC(=O)Nc1cccc2c1nc(C(F)F)n2-c1nc(N2CCOCC2)nc(N2CCOCC2)n1	50 nM	50 nM	–
210 nM	3010 nM	855 nM	NCCC(=O)Nc1cccc2c1nc(C(F)F)n2-c1nc(N2CCOCC2)nc(N2CCOCC2)n1	120 nM	440 nM	–
112 nM	1260 nM	486 nM	CN(C)CCC(=O)Nc1cccc2c1nc(C(F)F)n2-c1nc(N2CCOCC2)nc(N2CCOCC2)n1	140 nM	290 nM	–
20 nM	130 nM	17 nM	NCCOc1cccc2c1nc(C(F)F)n2-c1nc(N2CCOCC2)nc(N2CCOCC2)n1	22 nM	52 nM	–
19 nM	105 nM	35 nM	CN(C)CCOc1cccc2c1nc(C(F)F)n2-c1nc(N2CCOCC2)nc(N2CCOCC2)n1	150 nM	450 nM	–
2.6 nM	16 nM	5.3 nM	OCCOc1cccc2c1nc(C(F)F)n2-c1nc(N2CCOCC2)nc(N2CCOCC2)n1	60 nM	60 nM	–
